This is an account of results in ChEMBL document CHEMBL3632550, “Saponarin activates AMPK in a calcium-dependent manner and suppresses gluconeogenesis and increases glucose uptake via phosphorylation of CRTC2 and HDAC5” (Bioorg Med Chem Lett, 2015).

Each structure is given as a SMILES string. Active and inactive are the calls of the source. The rule behind the calls is not given here.

This test addresses AMP-activated protein kinase, AMPK (Homo sapiens) (UniProt P54646+O43741+P54619+Q9UGJ0+Q9Y478+Q13131+Q9UGI9). Put plainly: Activation of AMPK in human HepG2 cells assessed as reduction of gluconeogenesis at 1 mM after 24 hrs by enzymatic colorimetric assay. The class given is cell-based. The essentials: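 HepG2 cells seeded in DMEM with 10% FBS, switched next day to FBS-free medium and treated 24 h. Medium then replaced by glucose-free, phenol red-free DMEM with 20 mM sodium lactate and 2 mM sodium pyruvate. After 6 h, glucose released into the medium was measured by enzymatic colorimetric assay and normalized to total cell protein. Mean ± SEM; one-way ANOVA with Tukey test.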

As for `CN(C)C(=N)NC(=N)N`, the result was Active.
